Data reported in ChEMBL document CHEMBL1157170, “Novel 5-azaindolocarbazoles as cytotoxic agents and Chk1 inhibitors” (Bioorg Med Chem, 2008).
The source made the active and inactive calls. No cut-off for these calls is given here.

Assays:
L1210 [1] = assay: Cell cycle arrest in mouse L1210 cells by accumulation at G1 phase at 1 uM after 21 hrs by flow cytometry; format: functional
Method in brief: (§1)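 L1210 cells at 2.5 × 10⁵ cells/mL incubated 21 h with various compound concentrations. Fixed in 70% ethanol, washed, then stained 30 min in D-PBS containing RNAse and propidium iodide. DNA content analysed by flow cytometry.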

[2] = biological target: T1, Serine/threonine-protein kinase Chk1 (Homo sapiens) (UniProt O14757); assay: Inhibition of human Chk1 expressed in sf9-baculovirus system at 10 uM
T1 sequence (whole entry): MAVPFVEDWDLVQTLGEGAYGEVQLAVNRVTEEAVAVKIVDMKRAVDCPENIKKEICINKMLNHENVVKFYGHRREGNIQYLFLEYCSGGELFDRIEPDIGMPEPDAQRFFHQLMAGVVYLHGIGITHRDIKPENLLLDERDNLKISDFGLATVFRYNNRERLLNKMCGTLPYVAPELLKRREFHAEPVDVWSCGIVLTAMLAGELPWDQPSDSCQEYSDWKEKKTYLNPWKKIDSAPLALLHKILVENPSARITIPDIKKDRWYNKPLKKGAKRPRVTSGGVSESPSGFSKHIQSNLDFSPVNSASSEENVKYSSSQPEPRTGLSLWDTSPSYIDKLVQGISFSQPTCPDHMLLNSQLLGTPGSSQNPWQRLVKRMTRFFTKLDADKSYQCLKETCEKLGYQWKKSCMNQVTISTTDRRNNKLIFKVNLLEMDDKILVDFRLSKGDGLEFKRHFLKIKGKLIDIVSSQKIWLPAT

HT-29 = assay: Antiproliferative activity against human HT29 cells after 96 hrs by microculture tetrazolium assay; conditions: HT-29, 96 h
L1210 [3] = assay: Antiproliferative activity against mouse L1210 cells after 48 hrs by microculture tetrazolium assay; format: functional, cell-based; conditions: L1210, 48 h
Method in brief: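 L1210 cells grown in RPMI 1640 with 10% fetal calf serum, 2 mM L-glutamine, penicillin/streptomycin and 10 mM Hepes (pH 7.4). Exposed for 48 h (four doubling times) to nine serial dilutions, each in triplicate. Read-out was microculture tetrazolium assay. IC50 is the concentration that cut optical density by 50% versus untreated controls.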

[4] = biological target: T2, Serine/threonine-protein kinase Chk1 (Homo sapiens, UniProt O14757); assay: Inhibition of human Chk1 expressed in sf9-baculovirus system
T2 sequence (O14757 whole entry): T1 sequence (whole entry)
Method in brief: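 Kinase was GST-tagged Chk1 purified from extracts of Sf9 cells infected with a GST-Chk1 baculovirus. Assay format followed a published method.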

L1210 [5] = assay: Cell cycle arrest in mouse L1210 cells by accumulation at G2M phase at 5 uM after 21 hrs by flow cytometry; format: functional; method in brief: as §1
L1210 [6] = assay: Cell cycle arrest in mouse L1210 cells by accumulation at G2M phase at 1 uM after 21 hrs by flow cytometry; format: functional; method in brief: as §1
L1210 [7] = assay: Toxicity against mouse L1210 cells at 20 uM; format: functional, cell-based

| Compound | inhibition [2] | IC50 (HT-29) | IC50 (L1210 [3]) | IC50 [4] | Activity (L1210 [1]) | Activity (L1210 [5]) | Activity (L1210 [6]) | Activity (L1210 [7]) |
| --- | --- | --- | --- | --- | --- | --- | --- | --- |
| O=C1NC(=O)c2c1c1c3ccccc3[nH]c1c1[nH]c3ccncc3c21 | 98.6% | 1.5 µM | 0.6 µM | 5 µM | 60% |  |  |  |
| O=C1NC(=O)c2c1c1c3cnccc3[nH]c1c1[nH]c3ccc(O)cc3c21 | 99.1% | > 100 µM | 80.7 µM | 0.027 µM |  |  |  |  |
| CN1C(=O)c2c(c3c4cc(O)ccc4[nH]c3c3[nH]c4ccncc4c23)C1=O | 38.5% | > 100 µM | 11.9 µM |  |  |  |  |  |
| CN(C)CCN1C(=O)c2c(c3c4cc(O)ccc4[nH]c3c3[nH]c4ccncc4c23)C1=O | 48.9% | 50.9 µM | 2.6 µM |  |  |  |  |  |
| CN1C(=O)c2c(c3c4ccccc4n([C@@H]4O[C@H](CO)[C@@H](O)[C@H](O)[C@H]4O)c3c3[nH]c4cc[n+](Cc5ccccc5)cc4c23)C1=O | 51.4% | 63.7 µM | 12.8 µM |  |  |  |  |  |
| CN(C)CCN1C(=O)c2c(c3c4cc5c(cc4[nH]c3c3[nH]c4ccncc4c23)OCO5)C1=O | 6.7% | 1.76 µM | 0.195 µM |  |  |  | 62% |  |
| O=C1NC(=O)c2c1c1c3ccc(O)cc3[nH]c1c1[nH]c3ccncc3c21 | 98.7% | > 100 µM | 3.3 µM | 0.014 µM |  |  |  |  |
| CC(=O)OC[C@H]1O[C@@H](n2c3ccccc3c3c4c(c5c6c[n+](Cc7ccccc7)ccc6[nH]c5c32)C(=O)N(C)C4=O)[C@H](OC(C)=O)[C@@H](OC(C)=O)[C@@H]1OC(C)=O | 46.5% | > 100 µM | 14.3 µM |  |  |  |  |  |
| O=C1NC(=O)c2c1c1c3cnccc3[nH]c1c1[nH]c3ccc(OCc4ccccc4)cc3c21 | 90.6% | 7.6 µM | 1.5 µM | 1.32 µM |  |  |  |  |

More lines, main results first:

| inhibition [2] | IC50 (HT-29) | IC50 (L1210 [3]) | IC50 [4] | Compound | Activity (L1210 [1]) | Activity (L1210 [5]) | Activity (L1210 [6]) | Activity (L1210 [7]) |
| --- | --- | --- | --- | --- | --- | --- | --- | --- |
| 95.9% | 32.4 µM | 1.1 µM | 0.072 µM | O=C1NC(=O)c2c1c1c3ccc(OCc4ccccc4)cc3[nH]c1c1[nH]c3ccncc3c21 |  | 43% |  |  |
| 49% |  | > 100 µM |  | CN1C(=O)c2c(c3c4ccccc4n([C@@H]4O[C@H](COCc5ccccc5)[C@@H](OCc5ccccc5)[C@H](OCc5ccccc5)[C@H]4OCc4ccccc4)c3c3[nH]c4ccncc4c23)C1=O |  |  |  |  |
| 27% | 2 µM | 0.6 µM |  | CN1C(=O)c2c(c3c4cnccc4[nH]c3c3[nH]c4cc(OCc5ccccc5)ccc4c23)C1=O |  |  |  |  |
| 32.7% | 2.9 µM | 1.4 µM |  | CN(C)CCN1C(=O)c2c(c3c4cnccc4[nH]c3c3[nH]c4cc(OCc5ccccc5)ccc4c23)C1=O |  |  |  |  |
| 17.6% | 19.5 µM | 16.3 µM |  | CN(C)CCN1C(=O)c2c(c3c4cc(OCc5ccccc5)ccc4[nH]c3c3[nH]c4ccncc4c23)C1=O |  |  |  |  |
| 66.6% | 16.2 µM | 2.7 µM | 5 µM | CN1C(=O)c2c(c3c4cnccc4[nH]c3c3[nH]c4cc(O)ccc4c23)C1=O |  |  |  | Active |
| 49.4% | 3.8 µM | 0.47 µM |  | CN(C)CCN1C(=O)c2c(c3c4cnccc4[nH]c3c3[nH]c4ccccc4c23)C1=O |  |  |  |  |
| 26.7% | 3.35 µM | 0.495 µM |  | CN1C(=O)c2c(c3c4cc5c(cc4[nH]c3c3[nH]c4ccncc4c23)OCO5)C1=O |  |  |  |  |
